Where two headings read alike, the source gives them in different places. Square brackets hold non-standard residues; d marks the D form. Peptide text beside a SMILES is read from it. pY = N[C@@H](Cc1ccc(OP(=O)(O)O)cc1)C(=O)O
Experiments:
[1] = target: FPRck-inhibited thrombin (anion-binding exosite II) (Homo sapiens, UniProt P00734); assay: Surface plasmon resonance; details: SPR; for measurable binding to thrombin (in words): HBS-EP+, 25°C (Figure 3)
Outline: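 Biotinylated peptides captured on streptavidin chips at 150 RU after three 60 s 1 M NaCl/50 mM NaOH conditioning pulses, with blank reference cells. HBS-EP+ (10 mM HEPES pH 7.4, 150 mM NaCl, 0.05% P20, 3 mM EDTA), 25°C. Serial thrombin injections for 20 s at 50 μl/min, 30 s dissociation, no regeneration. Buffer-only and reference signals subtracted. Equilibrium 1:1 Langmuir Kd from three replicates with fresh dilutions.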

[2] = target: wild-type γ′ peptide (fibrinogen γ′ chain 410-427, both tyrosines phosphorylated); assay: SPR
[3] = target: wild-type γ′ peptide (fibrinogen γ′ chain 410-427, both tyrosines phosphorylated); assay: SPR; remark: listed apart in the source
[4] = target: wild-type γ′ peptide (fibrinogen γ′ chain 410-427, both tyrosines phosphorylated); assay: SPR; remark: listed apart in the source
[5] = target: wild-type γ′ peptide (fibrinogen γ′ chain 410-427, both tyrosines phosphorylated); assay: SPR; remark: listed apart in the source
[6] = target: γ′ analog peptide #12 (amino terminal three charges substituted); assay: SPR
[7] = target: γ′ analog peptide #6 (pTyr422Tyr); assay: SPR
γ′ analog peptide #1 = assay: SPR
γ′ analog peptide #3 = assay: SPR
γ′ analog peptide #7 = assay: SPR
[8] = target: γ′ analog peptide #9 (Asp426Asn); assay: SPR
[9] = target: γ′ analog peptide #13 (carboxyl terminal three charges substituted); assay: SPR
[10] = target: wild-type γ′ peptide (fibrinogen γ′ chain 410-427, both tyrosines phosphorylated); assay: SPR; remark: listed apart in the source
γ′ analog peptide #8 = assay: SPR
[11] = target: γ′ analog peptide #4 (pTyr418Tyr); assay: SPR
γ′ analog peptide #2 = assay: SPR
[12] = target: γ′ analog peptide #5 (Asp419Asn); assay: SPR

CC(C)C[C@H](NC(=O)[C@H](CC(=O)O)NC(=O)[C@H](CC(=O)O)NC(=O)[C@H](CCC(=O)O)NC(=O)[C@@H]1CCCN1C(=O)[C@H](Cc1ccc(OP(=O)(O)O)cc1)NC(=O)[C@H](CC(C)C)NC(=O)[C@H](CO)NC(=O)[C@H](CC(=O)O)NC(=O)[C@H](Cc1ccc(OP(=O)(O)O)cc1)NC(=O)[C@H](CCC(=O)O)NC(=O)[C@@H](NC(=O)[C@H](CCC(=O)O)NC(=O)[C@H](C)NC(=O)[C@@H]1CCCN1C(=O)[C@H](Cc1c[nH]cn1)NC(=O)[C@H](CCC(=O)O)NC(=O)[C@@H]1CCCN1)[C@@H](C)O)C(=O)O [Wild-type] (H-PEHPAETE[pY]DSL[pY]PEDDL-OH) gave a Kd ([1]; Kd (mean ± standard error of the mean), [NaCl] 150 mM, 25°C) of 488 ± 42 nM.

In the case of FPRck-inhibited thrombin (enzyme), the Kd [2] is reported as 488 nM, the Kd [3] is reported as 18600 nM and the Kd [4] is reported as 120000 nM. The Kd [5] was 6050 nM, the Kd [6] was 1970 nM and the Kd [7] was 702 nM. It also gave a Kd (γ′ analog peptide #1) of 441 nM, a Kd (γ′ analog peptide #3) of 541 nM and a Kd (γ′ analog peptide #7) of 582 nM. It also gave a Kd [8] of 465 nM, a Kd [9] of 3190 nM and a Kd [10] of 440 nM. It also gave a Kd (γ′ analog peptide #8) of 608 nM, a Kd [11] of 583 nM and a Kd (γ′ analog peptide #2) of 485 nM. It also gave a Kd [12] of 705 nM.

For PEHPAETE YNSL YPEDDL [#10], the “measurable binding to thrombin (in words)” value [1] was “complete absence of measurable binding”.

In the case of PQHPAQTQpYDSLpYPQNNL [#11], the “measurable binding to thrombin (in words)” value [1] is reported as “no measurable interaction with thrombin”.

Source: publication PMC3943421 (Biochemistry, 2012)
